The target of assay [1] is T1, NAD-dependent protein deacetylase sirtuin-2 (Homo sapiens, UniProt Q8IXJ6).
T1 sequence (Q8IXJ6 whole entry): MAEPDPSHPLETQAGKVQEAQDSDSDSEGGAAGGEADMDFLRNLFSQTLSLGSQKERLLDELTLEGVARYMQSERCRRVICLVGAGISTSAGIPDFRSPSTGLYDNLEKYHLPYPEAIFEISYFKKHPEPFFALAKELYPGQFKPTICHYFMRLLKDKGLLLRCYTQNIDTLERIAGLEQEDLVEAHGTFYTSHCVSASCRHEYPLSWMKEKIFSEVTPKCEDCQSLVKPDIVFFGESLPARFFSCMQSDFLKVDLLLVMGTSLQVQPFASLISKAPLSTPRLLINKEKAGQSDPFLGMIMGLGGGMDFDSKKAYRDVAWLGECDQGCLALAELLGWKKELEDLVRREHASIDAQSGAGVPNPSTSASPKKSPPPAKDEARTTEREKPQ
Briefly: Inhibition of human recombinant SIRT2. Put shortly:
(§1)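 Homogeneous fluorescent deacetylase assay with recombinant SIRT1 or SIRT2 (SIRT2 full-length, N-terminal His6, expressed in E. coli BL21). Inhibition taken from remaining substrate versus no-inhibitor control. Run at least in duplicate, inhibitors added from DMSO stocks.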

The target in assay [2] is T2, NAD-dependent protein deacetylase sirtuin-1 (Homo sapiens) (UniProt Q96EB6).
T2 sequence (whole entry): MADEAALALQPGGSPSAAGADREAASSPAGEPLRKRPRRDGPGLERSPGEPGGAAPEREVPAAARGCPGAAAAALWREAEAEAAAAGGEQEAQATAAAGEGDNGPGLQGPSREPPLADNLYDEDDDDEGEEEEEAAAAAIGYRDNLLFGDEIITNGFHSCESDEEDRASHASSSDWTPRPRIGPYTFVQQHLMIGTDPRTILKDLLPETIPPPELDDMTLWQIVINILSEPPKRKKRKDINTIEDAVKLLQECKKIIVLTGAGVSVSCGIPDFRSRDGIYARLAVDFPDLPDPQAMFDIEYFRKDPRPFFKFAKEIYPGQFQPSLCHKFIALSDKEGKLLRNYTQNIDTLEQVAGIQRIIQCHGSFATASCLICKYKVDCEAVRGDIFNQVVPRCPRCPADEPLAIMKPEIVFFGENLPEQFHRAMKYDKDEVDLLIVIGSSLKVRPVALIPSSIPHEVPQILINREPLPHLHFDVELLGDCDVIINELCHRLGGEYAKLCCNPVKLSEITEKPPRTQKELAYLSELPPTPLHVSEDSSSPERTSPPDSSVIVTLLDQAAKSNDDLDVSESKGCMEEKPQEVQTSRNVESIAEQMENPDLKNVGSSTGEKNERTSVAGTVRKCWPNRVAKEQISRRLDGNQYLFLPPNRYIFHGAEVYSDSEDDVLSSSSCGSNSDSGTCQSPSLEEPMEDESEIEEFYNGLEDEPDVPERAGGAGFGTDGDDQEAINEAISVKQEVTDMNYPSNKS
Briefly: Inhibition of human SIRT1 at 50 uM. The gist of the method:
(§2)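 Homogeneous fluorescent deacetylase assay with recombinant SIRT1 or SIRT2 (SIRT2 full-length, N-terminal His6, expressed in E. coli BL21). Reaction held ZMAL substrate 10.5 µM and NAD+ 500 µM, run 4 h at 37 °C. Deacetylated product developed by tryptic digest; fluorescence read at ex 390/em 460 nm. Inhibition taken from remaining substrate versus no-inhibitor control. Run at least in duplicate, inhibitors added from DMSO stocks.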

In assay [3] the target is T3, NAD-dependent protein deacetylase sirtuin-2 (Homo sapiens) (UniProt Q8IXJ6).
T3 sequence (whole entry): T1 sequence (Q8IXJ6 whole entry)
Briefly: Inhibition of human recombinant SIRT2 at 12.5 uM. The gist of the method: as §1

Assay [4] addresses T3, NAD-dependent protein deacetylase sirtuin-2 (Homo sapiens). Briefly: Inhibition of human recombinant SIRT2 at 50 uM. The gist of the method: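 N-terminally His6-tagged full-length human SIRT2, expressed in E. coli BL21. Homogeneous fluorescent deacetylase assay with ZMAL substrate (10.5 µM) and NAD+ (500 µM), 4 h at 37 °C. Inhibitor was added from DMSO stock. After stopping, a tryptic digest developed the fluorophore (ex 390/em 460 nm). Inhibition was taken from remaining substrate versus an uninhibited control, run at least in duplicate.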

Assay [5] shares this target. Put plainly: Inhibition of SIRT2 in A549 cells assessed as ability to induce hyperacetylation of tubulin by Western blot analysis at 0.1 uM. It counts as cell-based. The gist of the method: (§3)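 A549 human lung carcinoma cells grown in DMEM with 10% FBS, penicillin-streptomycin and 2 mM L-glutamine. Plated 1 day before treatment, then exposed to compound for 6 h. Cells washed with PBS and lysed in buffer containing 400 nM TSA. Lysates run on 10% SDS-PAGE and western blotted for acetylated alpha-tubulin against total alpha-tubulin.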
Background: A western blot detects proteins with antibodies after separation by electrophoresis.

The target of assay [6] is T4, NAD-dependent protein deacetylase sirtuin-1 (Homo sapiens, UniProt Q96EB6).
T4 sequence (Q96EB6 whole entry): T2 sequence (whole entry)
Briefly: Inhibition of human SIRT1 by fluorescent deacetylase assay. Put shortly: as §2

Assay [7] has as its target T3, NAD-dependent protein deacetylase sirtuin-2 (Homo sapiens). Put plainly: Inhibition of SIRT2 in A549 cells assessed as ability to induce hyperacetylation of tubulin by Western blot analysis. It counts as cell-based. The gist of the method:
as §3

The target in assay [8] is T4, NAD-dependent protein deacetylase sirtuin-1. Briefly: Inhibition of human SIRT1 by radioactive deacetylase assay. The gist of the method: (§4)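 Radioactive deacetylase assay with recombinant SIRT1 or SIRT2. Substrate was [3H]-acetylated histone H4 N-terminal peptide (residues 1-25). Released [3H]acetic acid quantified by scintillation counting.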
Assay [9] addresses T1, NAD-dependent protein deacetylase sirtuin-2. Briefly: Inhibition of human recombinant SIRT2 by fluorescent deacetylase assay. Put shortly: as §1
Assay [10] has the same target. Briefly: Inhibition of human recombinant SIRT2 by radioactive deacetylase assay. Put shortly:
as §4

Assay [11] addresses T4, NAD-dependent protein deacetylase sirtuin-1. Put plainly: Inhibition of human SIRT1. Put shortly: as §1

These results are taken from ChEMBL document CHEMBL1137294, “Adenosine mimetics as inhibitors of NAD+-dependent histone deacetylases, from kinase to sirtuin inhibition” (J Med Chem, 2006).

The structures appear in SMILES notation. Calls of active or inactive are those of the source. No cut-off for these calls is given here.

Regarding `O=C1NC(=O)C(c2c[nH]c3ccccc23)=C1c1c[nH]c2ccccc12` [RO-316233], the IC50 (as a rule, the concentration that gives 50% inhibition) in [1] came out at 4.7 µM. Further, the inhibition (commonly the drop in the measured response relative to a control, in per cent) in [2] is 52.7%.

Consider `C=CC(=O)c1ccc2ccccc2c1`, for which the inhibition in assay [3] is above 60%. Take `COCc1cc(-c2c(COC)cc(O)c(O)c2O)c(O)c(O)c1O`: the inhibition in assay [3] was above 60%. For the compound `O=C1Cc2c([nH]c3ccc(Br)cc23)-c2ccccc2N1` [KENPAULLONE], the IC50 in assay [1] is above 100 µM. For the compound `O=C1NC(=O)C2=C1c1cn(c3ccccc13)CCOC(C(O)CO)CCn1cc2c2c(F)cccc21` (stereo unspecified), in assay [1], the IC50 is above 50 µM. For the same compound, the outcome in assay [2] was inactive. Take `ONC1=Nc2ccccc2-c2[nH]c3ccc(Br)cc3c2C1`: the inhibition in assay [4] stood at 43.1%. In the case of `CN1C(=O)C(c2cn(CCCCCCCO)c3ccccc23)=C(c2cn(CCCCCCCO)c3ccccc23)C1=O`, the half-maximal inhibitory concentration (IC50) in assay [1] was above 100 µM.

Regarding `Cn1c2ccccc2c2c3c(c4c5ccccc5n(CCC#N)c4c21)CNC3=O` [GO-6976], the IC50 in assay [1] is above 100 µM. Still for that read-out and setting: then `CN1C(=O)C(c2cn(Cc3ccccc3)c3ccccc23)=C(c2cn(Cc3ccccc3)c3ccccc23)C1=O`, with 78.3 µM.

In the case of `CC(/C=C/C(=O)NO)=C\[C@@H](C)C(=O)c1ccc(N(C)C)cc1`, in assay [5], the result was Active. On to `O=C1NC(=O)C(c2c[nH]c3cccc(F)c23)=C1c1cn(CCOC(CCO)C2COC3(CCCCC3)O2)c2ccccc12` (stereo unspecified), for which the IC50 in [1] worked out at 2.5 µM. For the same compound, the inhibition in assay [2] stood at 71.9%. The corresponding values for `O=C1NC(=O)C(c2c[nH]c3cccc(F)c23)=C1c1cn(CCOC(CCO)C(O)CO)c2ccccc12` (stereo unspecified) are 9.5 µM and 29.9%. On to `O=C1Cc2c([nH]c3ccccc23)-c2ccccc2N1` [PAULLONE], for which the inhibition in assay [2] came to 49.4%. For the same compound, the values for the IC50 in assay [6] and in [8] were 50 µM and 8 µM, respectively. For the same compound, in assay [7], the result was Active.

As to `CN[C@@H]1C[C@H]2O[C@@](C)([C@@H]1OC)n1c3ccccc3c3c4c(c5c6ccccc6n2c5c31)C(=O)NC4`, the result in [4] was inactive. `CN(C)C[C@H]1OCCn2cc(c3ccccc32)C2=C(C(=O)NC2=O)c2cn(c3cccc(F)c23)C[C@H]1F`: in [1], the IC50 is above 50 µM. Further, in assay [2], the outcome was inactive. For `CN(C)CCCn1cc(C2=C(c3c[nH]c4ccccc34)C(=O)NC2=O)c2ccccc21` [GF-109203], in assay [3], the inhibition was above 60%. The IC50 in assay [1] was 7.3 µM; in [9], 7.3 µM; in assay [10], 11.7 µM; in assay [6], above 50 µM; in assay [8], 23 µM; in assay [11] it was above 50 µM. Regarding `O=C1NC(=O)C2=C1c1cn(c3ccccc13)CC[C@@H](C1COC3(CCCCC3)O1)OCCn1cc2c2c(F)cccc21` (stereo partly specified), in assay [1], the IC50 came to 20.8 µM. In addition, in [2], the inhibition was found to be 55.7%.

`NC(=O)c1cccnc1`: the inhibition in [2] stood at 10.6%. With `COC(=O)/C=C/c1cc(O)ccc1O`, the inhibition in [3] is above 60%. In the case of `O=C1NC(=O)C(c2cn(CCOC(CCO)C3COC4(CCCCC4)O3)c3ccccc23)=C1c1c[nH]c2ccccc12` (stereo unspecified), the IC50 in [1] amounted to 2.8 µM. The same compound displayed an inhibition in assay [2] of 77.5%.

For the compound `CN1C(=O)C(c2c[nH]c3ccccc23)=C(c2c[nH]c3ccccc23)C1=O`, the IC50 is 33 µM in assay [1]; 33 µM in assay [9]; 24.1 µM in assay [10]; above 50 µM in [6]; 15.7 µM in assay [8]; above 50 µM in [11]. On to `O=Nc1c(-c2c(O)[nH]c3ccccc23)[nH]c2ccccc12`, for which, in [3], the inhibition was above 60%. On to `O=C1C(c2c[nH]c3ccccc23)=C(c2c[nH]c3ccccc23)C(=O)N1Cc1ccccc1`, for which the IC50 in assay [1] was 40 µM.

As to `CN1CCCC1CCn1cc(C2=C(c3c[nH]c4ccccc34)C(=O)NC2=O)c2ccccc21` (stereo unspecified), the IC50 in [1] came to 8.3 µM. Also, the inhibition in [2] came out at 58.2%. On to `O=C(O)c1cc(NCc2cc(O)ccc2O)ccc1O`, for which, in assay [3], the inhibition is above 60%. The same measure, in the same setting: then `Oc1cc(O)cc(/C=C/c2ccc(O)c(O)c2)c1`, with above 60%. As for `O=C1Nc2ccc(I)cc2C1=Cc1cc(Br)c(O)c(Br)c1`, the inhibition in assay [3] is above 60%. As to `CCCCCCCn1cc(C2=C(c3cn(CCCCCCC)c4ccccc34)C(=O)N(C)C2=O)c2ccccc21`, in assay [1], the IC50 was above 100 µM. Consider `CC(=O)c1c(O)c(C)c(O)c(Cc2c(O)c3c(c(C(=O)/C=C/c4ccccc4)c2O)OC(C)(C)C=C3)c1O`, for which, in assay [3], the inhibition was above 60%.
